Bioassay records from PubChem.
SKN-1 block: blocks SKN-1 activity in C. elegans; C. elegans VP596 Pgst-4::GFP/RFP ratio, acrylamide-induced, 24 h; AID 624304; hit rate 0.49% among 360,000; inhibition, % at 21.8 µM;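 active = interference check ratio from 0.5 to 1.5 plus GFP to RFP signal ratio inhibition reaching or exceeding a fixed threshold, cut at about 30% in these data, passing the limit was not always enough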
Myeloid diff MLP: myeloid differentiation induction. ER-HoxA9 myeloid progenitors, lysozyme-GFP differentiation, flow cytometry. calls only at 10 µM. hit rate 1% among 360,000. AID 624256;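 active = normalized GFP-positive differentiation at or above the plate's own cutoff, the solvent-only control mean plus 3 SD; inconclusive = no clear call, values can overlap the other calls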;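 note: cells exposed to compound for four days before flow analysis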
T cell HTS: T cell immune modulators affecting CD8 T cell-vesicle binding; 2C CD8+ T cell-vesicle binding, flow cytometry; hits give low values; response (vesicle binding), % at 7 µM; hit rate 0.068% among 330,000; AID 2052;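 active = response, share of CD8 T cells binding vesicles, and their 90th percentile fluorescence all below set limits, cut at about 80% in these data, passing the limit was not always enough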;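 note: values below 100% mean blocked vesicle binding to the CD8+ T cells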
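Incubation: binding step 1.5 h, 37 °C, antibody labelling 20 min, ice; system: murine 2C transgenic CD8+ T lymphocytes; technique: cytometric PE anti-B7-1 and Alexa647 anti-CD8 signals after 1% paraformaldehyde fixation; also added: QL9-charged Drosophila Ld/ICAM-1/B7-1 vesicles; control set: naked versus QL9-loaded vesicles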
Rin1-Abl PPI inh: human Rin1-Abl interaction inhibition. TR-FRET Rin1/Abl binding, biochemical. inhibition, % at 7.35 µM. hit rate 0.4% among 360,000. AID 588664; in the data active = inhibition above about 5%, passing the limit was not always enough
Target sequence (P00519 whole entry, looked up): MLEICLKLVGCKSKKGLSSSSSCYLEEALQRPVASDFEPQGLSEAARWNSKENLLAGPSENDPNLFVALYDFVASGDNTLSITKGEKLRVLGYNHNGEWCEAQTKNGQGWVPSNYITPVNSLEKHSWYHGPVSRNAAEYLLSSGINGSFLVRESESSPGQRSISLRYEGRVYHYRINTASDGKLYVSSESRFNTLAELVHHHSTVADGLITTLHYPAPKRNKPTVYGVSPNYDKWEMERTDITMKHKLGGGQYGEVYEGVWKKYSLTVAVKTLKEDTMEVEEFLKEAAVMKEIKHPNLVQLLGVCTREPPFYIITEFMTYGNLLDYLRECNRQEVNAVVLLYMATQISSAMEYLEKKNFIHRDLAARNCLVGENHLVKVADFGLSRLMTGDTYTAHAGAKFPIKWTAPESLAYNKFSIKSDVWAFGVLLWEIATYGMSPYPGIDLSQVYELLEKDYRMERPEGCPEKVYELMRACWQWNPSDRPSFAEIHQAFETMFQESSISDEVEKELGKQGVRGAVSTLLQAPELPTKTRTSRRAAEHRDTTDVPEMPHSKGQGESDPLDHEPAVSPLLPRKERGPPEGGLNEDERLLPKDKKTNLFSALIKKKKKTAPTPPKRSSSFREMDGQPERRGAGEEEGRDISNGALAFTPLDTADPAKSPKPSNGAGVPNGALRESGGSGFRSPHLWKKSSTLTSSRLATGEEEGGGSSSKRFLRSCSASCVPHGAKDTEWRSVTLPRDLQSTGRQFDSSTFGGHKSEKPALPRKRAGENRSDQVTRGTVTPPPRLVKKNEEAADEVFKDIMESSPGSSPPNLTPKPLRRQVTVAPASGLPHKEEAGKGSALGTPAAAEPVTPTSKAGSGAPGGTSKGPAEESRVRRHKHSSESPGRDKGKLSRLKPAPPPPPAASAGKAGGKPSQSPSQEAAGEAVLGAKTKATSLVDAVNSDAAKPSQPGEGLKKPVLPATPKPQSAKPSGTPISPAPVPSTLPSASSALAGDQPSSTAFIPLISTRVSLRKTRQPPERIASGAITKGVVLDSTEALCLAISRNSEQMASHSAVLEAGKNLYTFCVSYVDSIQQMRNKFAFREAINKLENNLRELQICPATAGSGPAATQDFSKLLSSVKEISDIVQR
Target sequence (Q13671 whole entry, looked up): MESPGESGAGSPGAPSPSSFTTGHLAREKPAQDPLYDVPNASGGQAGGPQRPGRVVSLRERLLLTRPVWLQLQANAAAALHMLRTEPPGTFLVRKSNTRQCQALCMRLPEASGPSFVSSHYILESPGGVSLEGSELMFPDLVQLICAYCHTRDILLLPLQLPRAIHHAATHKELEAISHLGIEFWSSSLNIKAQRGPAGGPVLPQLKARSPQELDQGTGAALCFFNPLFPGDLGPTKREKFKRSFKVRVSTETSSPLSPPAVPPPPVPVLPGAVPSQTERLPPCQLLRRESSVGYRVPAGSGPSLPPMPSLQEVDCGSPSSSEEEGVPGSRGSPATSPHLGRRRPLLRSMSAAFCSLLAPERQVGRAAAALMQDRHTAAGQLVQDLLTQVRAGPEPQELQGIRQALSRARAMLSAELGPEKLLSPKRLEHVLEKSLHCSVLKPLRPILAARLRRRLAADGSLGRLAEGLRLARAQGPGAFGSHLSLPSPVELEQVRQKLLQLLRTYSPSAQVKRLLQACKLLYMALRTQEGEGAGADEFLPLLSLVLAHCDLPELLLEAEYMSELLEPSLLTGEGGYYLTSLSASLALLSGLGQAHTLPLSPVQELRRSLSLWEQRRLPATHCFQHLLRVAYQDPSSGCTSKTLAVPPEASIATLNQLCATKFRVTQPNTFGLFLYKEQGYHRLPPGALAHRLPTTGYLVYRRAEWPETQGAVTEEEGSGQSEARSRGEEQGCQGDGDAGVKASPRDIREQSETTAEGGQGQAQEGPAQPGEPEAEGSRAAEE
GRK2 aptamer HTS: human GRK2 inhibition via aptamer displacement; bead flow cytometry, FAM-aptamer displacement from GRK2; inhibition of aptamer binding, % at 10 µM; hit rate 0.59% among 330,000; AID 488847;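 active = inhibition of aptamer binding above 40%, roughly 3 SD of noise, on plates passing a quality check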;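 note: median bead fluorescence of bound FAM aptamer so fluorescent compounds give negative values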
Rce1 inh: blocks yeast Ras-converting enzyme; calls only; yeast membranes, quenched prenylated peptide cleavage fluorescence; hit rate 0.27% among 290,000; Q03530;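 active = fall in fluorescence gain of 50% or more versus controls, with final raw signal at or below 3038400; inconclusive = same 50% fall but final raw signal above 3038400; inactive = fall in fluorescence gain under 50%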
GRK2 CP1: human GRK2 inhibition confirmation, cherry pick 1; shares compounds with GRK2 aptamer HTS; bead-bound GRK2, FAM-aptamer displacement, flow cytometry; aptamer displacement, % at 10 µM; hit rate 4% among 2,000; AID 504451;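 active = aptamer displacement above 40%, near three times the noise of non-fluorescent compounds, on plates passing quality checks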;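 note: negative values mostly reflect intrinsic compound fluorescence rather than true enhancement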
Aptamer quench SP: counter-screen for GRK2 aptamer inhibitors: fluorescent aptamer quenchers | shares compounds with GRK2 aptamer HTS | Carboxyfluorescein RNA aptamer on beads, flow cytometry quenching; hits give low values | fluorescence response (% of DMSO), % at 10 µM | 2,000 tested, under 10 active | AID 504580;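 active = compounds that quench the bead-bound fluorescent RNA probe, cutting fluorescence to under half of the solvent control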;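 note: counterscreen run without GRK2 so only probe quenching by compound is measured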
GRK2 CP2: human GRK2 inhibition confirmation, cherry pick 2; shares compounds with GRK2 aptamer HTS; bead-bound GRK2, FAM-aptamer displacement, flow cytometry; inhibition of aptamer binding, % at 10 µM; 360 tested, under 10 active; AID 504782;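 active = inhibition of aptamer binding above 40%, about triple the noise seen with nonglowing compounds, on plates passing quality control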;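 note: negative values mostly come from compounds that fluoresce themselves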
FAM quench CP2: quenches fluorescent RNA aptamer, GRK2 hit artifact | fluorescence response vs DMSO, % at 10 µM | shares compounds with GRK2 aptamer HTS | carboxyfluorescein RNA aptamer beads, flow cytometry quenching; hits give low values | 360 tested, under 10 active;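 active = response vs DMSO under 50%, meaning signal dropped by over half, treated as fluorescence quencher; inconclusive = no clear call, values can overlap the other calls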;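 note: labelled aptamer on streptavidin beads without GRK2 as a quench counter-screen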
A number is an active result; – = inactive; ? = inconclusive; · = no result shown. Sampled rows, rich in hits. Any-hit rate of the full collection: about 2.6%.

SMILES	SKN-1 block	Myeloid diff MLP	T cell HTS	Rin1-Abl PPI inh	GRK2 aptamer HTS	Rce1 inh	GRK2 CP1	Aptamer quench SP	others
CC(OC(=O)CCc1nc2ccccc2c(=O)[nH]1)C(=O)c1ccc(C(C)(C)C)cc1 (centres undefined)	–	–	–	–	–	–	·	·
Cc1ccc(C)c(S(=O)(=O)NCCCc2ccccc2)c1	–	–	–	–	81	·	–	–
C(=N\Nc1nc(Nc2ccccc2)nc(N2CCCCC2)n1)/c1ccco1	·	·	–	·	–	–	·	·
O=C(NCc1ccccc1Cl)C1CCCN(S(=O)(=O)c2cccc3nonc23)C1 (centres undefined)	–	–	–	–	–	·	–	–
COc1ccc(C(=O)CCC(=O)N2CCN(c3cc(C)ccc3C)CC2)cc1	–	–	–	–	87.0	–	–	–
Cc1cc(C)n(-c2nc(NCCCO)c3c4c(sc3n2)CCCC4)n1	–	–	–	–	–	–	–	–
O=C(COC(=O)COc1ccccc1[N+](=O)[O-])NCc1ccc2c(c1)OCO2	–	–	–	–	43.0	·	–	–
Cc1nnc(SCc2c(Cl)cccc2Cl)n(N)c1=O	–	–	–	–	61	–	–	–
Cc1c(C)n(Cc2ccc(F)cc2)c2ccc(C(=O)NCCN3CCOCC3)cc12	–	–	–	–	–	–	·	·
Cc1cc(CNC[C@H]2O[C@@H](n3cnc(C(N)=O)n3)[C@H](O)[C@@H]2O)c(C)n1-c1cccnc1	–	–	·	–	·	·	·	·
COc1ccc(OC(=O)COc2ccc(C)cc2)cc1	–	–	–	–	–	–	·	·
CC(NC(=O)CCC(=O)Nc1ccccc1O)c1ccccc1 (centres undefined)	–	–	–	–	–	–	·	·
O=C1C=C(O)c2cccc3cccc1c23	–	–	–	–	100.0	–	–	–
COc1cc(-c2nc(-c3ccc(NC(=O)c4ccc(Br)o4)cc3)no2)cc(OC)c1OC	–	·	–	–	82.0	–	–	–
CCOc1cc(/C=C2\SC(=NC)N(C)C2=O)c(Br)cc1OC(C)=O	–	–	–	–	74.0	–	–	–
COc1ccc(NC(=O)CCS(=O)(=O)c2ccc3c(c2)CCN3C(C)=O)cc1	–	–	–	–	–	–	·	·
CN(C)CCNC(=O)c1onc(CSc2nc3ccccc3[nH]2)c1C(=O)NCCN(C)C	–	–	–	–	–	–	·	·
O=C(c1ccc([N+](=O)[O-])o1)N1CCN(c2nc3c(F)cc(F)cc3s2)CC1	–	–	–	–	–	–	·	·
Cc1c(NC(=O)c2ccco2)cccc1-c1nc2cccnc2s1	–	–	–	–	46.0	–	–	–
CNC(=O)C(=O)NCCN1CCN(S(=O)(=O)c2ccc3ccccc3c2)CC1	–	–	–	–	–	–	·	·
COc1ccccc1NS(=O)(=O)c1cc(NC(=O)c2cccs2)ccc1N1CCCC1	–	–	–	–	–	–	·	·
CNC(=O)c1c(NC(=O)CCS(=O)(=O)c2ccc(C)cc2)sc2c1CCN(C(=O)OC)C2	–	–	–	–	–	–	·	·	GRK2 CP2=–;FAM quench CP2=–
Cc1cc(/C=N\NC(=O)COc2cccc3cccnc23)c(C)n1-c1ccc(Br)cc1	–	–	–	–	55	–	–	–
CCOc1cc(/C=C2\CCCc3c2nc2ccccc2c3C(=O)O)ccc1OC	–	–	–	–	–	–	·	·
CC(=O)n1c(=O)c2ccccc2c(=O)n1-c1ccccc1	–	–	–	–	–	–	–	–
SMILES	SKN-1 block	Myeloid diff MLP	T cell HTS	Rin1-Abl PPI inh	GRK2 aptamer HTS	Rce1 inh	GRK2 CP1	Aptamer quench SP	others
CC1(C)CC(=O)C2=C(C1)N(Cc1ccco1)C(=O)C2(NC(=O)c1ccc(Cl)cc1Cl)C(F)(F)F (centres undefined)	–	–	–	–	–	–	·	·
Cc1cc(C)n(CC(=O)c2ccc(Br)cc2)c(=O)c1C#N	–	–	–	–	71.0	–	–	–
COC(=O)[C@@H]1C(c2c(OC)cc(OC)cc2OC)=NO[C@H]1C(=O)OC	–	–	–	–	–	–	·	·	GRK2 CP2=–;FAM quench CP2=–
O=C1c2nccnc2C(=O)N1c1ccc(C(F)(F)F)cc1	–	–	–	–	57.0	–	–	–
COC(=O)[C@H]1C[C@@]2(O)CN(S(=O)(=O)c3ccc(C)cc3)C[C@@]2(OC(=O)NCc2ccc(OC)c(OC)c2)C[C@H]1C(=O)OC	–	–	·	–	·	·	·	·
CNC(=O)c1c(NC(=O)c2ccc(S(=O)(=O)N(C)c3ccccc3)cc2)sc2c1CCN(C(C)C)C2	·	·	–	·	–	–	·	·
N#Cc1cccc(NC(=O)CSc2ccccc2)c1	–	–	–	–	–	–	·	·
CC(C)Oc1ccc(NC(N)=O)cc1	–	–	–	–	89	–	–	–
Cc1ccc(C)c(OCC(=O)Nc2ccccc2C(=O)N2CCOCC2)c1	–	–	–	–	–	–	·	·
CCOc1ccc(OCCSc2nc3ccccc3o2)cc1	–	–	–	–	–	–	·	·
O=Cc1ccc(N2N=C(c3ccccc3)CC2c2ccccc2)cc1 (centres undefined)	–	–	–	–	46.0	–	–	–
CNC(=O)c1c[nH]c2ccc(S(=O)(=O)Nc3ccccc3F)cc2c1=O	–	–	–	–	93.0	–	–	–
CC12CCC(c3n[nH]c(=S)nc31)C2(C)C (centres undefined)	–	–	–	–	73	–	·	·	GRK2 CP2=–;FAM quench CP2=–
Cc1nn(CCCC(=O)NCc2ccc(F)cc2)c(C)c1[N+](=O)[O-]	–	–	–	–	–	–	·	·
Cc1cccc(NC(=O)CCS(=O)(=O)c2cccc3nsnc23)c1C	–	–	–	–	–	–	·	·	GRK2 CP2=–;FAM quench CP2=–
Cc1cccc(C)c1NC(=O)CN(C)CC(=O)c1c(N)n(Cc2ccccc2)c(=O)n(C)c1=O	–	–	–	–	–	·	–	–
CCCNC(=O)NC(=O)CSc1nnc(-c2ccncc2)n1CC	–	–	–	–	61.0	–	–	–
CN(CC(=O)NCc1ccc(F)cc1)Cc1ccc(Br)cc1	–	–	–	–	–	·	·	·
CCOc1ccc(N2C(=O)c3cccnc3C2=O)cc1	–	–	–	–	–	–	·	·
O=C(CSc1nnc(-c2ccc(O)cc2)n1-c1ccccc1)CC(=O)Nc1ccccc1	–	–	–	–	92.0	–	·	·	GRK2 CP2=–;FAM quench CP2=–
CCOc1cc(/C=C2\SC(=NC)N(C)C2=O)cc(Cl)c1OC(C)=O	–	–	–	–	–	–	·	·
